OX1R antag-1 – antagonists of human orexin 1 receptor (OX1R); O43613; OX1R-expressing cells, FRET antagonist read-out; inhibition, % at 6.6 µM; actives 1.8% (n = 330,000); AID 485270; in the data active = inhibition mostly above about 38%, no sharp cut-off; inactive = mostly below about 40%
Target sequence (O43613 whole entry, looked up): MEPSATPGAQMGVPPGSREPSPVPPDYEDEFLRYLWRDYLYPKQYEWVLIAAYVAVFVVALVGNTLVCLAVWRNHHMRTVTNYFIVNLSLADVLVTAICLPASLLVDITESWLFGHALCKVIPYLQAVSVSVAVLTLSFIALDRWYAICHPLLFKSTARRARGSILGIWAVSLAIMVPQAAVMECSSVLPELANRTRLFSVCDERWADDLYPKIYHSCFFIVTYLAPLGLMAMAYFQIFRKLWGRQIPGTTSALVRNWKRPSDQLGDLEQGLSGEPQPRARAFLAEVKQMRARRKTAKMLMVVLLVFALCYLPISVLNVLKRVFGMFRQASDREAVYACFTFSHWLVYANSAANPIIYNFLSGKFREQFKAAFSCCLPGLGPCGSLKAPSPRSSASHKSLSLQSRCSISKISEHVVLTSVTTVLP
TAAR1 antag – antagonists of human TAAR1; Q96RJ0; CHO RD-HGA16 TAAR1, Fluo-8 calcium fluorescence, antagonist; inhibition, % at 3 µM; actives 1.5% (n = 360,000); AID 624466;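 active = inhibition above a per-plate cutoff, the mean inhibition of test compounds on that plate plus 3 SD, cut at about 49% in these data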
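Material: RD-HGA16 CHO cells with stable hTAAR1 and Gα16; Dosing: single nominal final test compound concentration of 3 µM; Schedule: seeding 17-24 h prior, 75-min 37 °C, 30-min RT dye loading; Detection: kinetic Fluo-8 calcium fluorescence measurement; Measure: % inhibition from peak post-agonist over basal fluorescence ratio; Benchmarks: vehicle and agonist controls.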
GPR7 antag – antagonists of human GPR7 (neuropeptides B/W receptor 1); inhibition, % at 4.4 µM; GPR7-expressing cells, fluorescence antagonist assay; AID 1861; actives 1.1% (n = 290,000); P48145; in the data active = inhibition above about 16%, passing the limit was not always enough;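 note: cells stimulated with the agonist NPW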
TAAR1 agonist – agonists of human TAAR1; Q96RJ0; CHO RD-HGA16 TAAR1, Fluo-8 calcium fluorescence; vehicle wells 0%, saturating PEA agonist 100%; activation, % at 3 µM; actives 0.99% (n = 360,000);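 active = activation above the mean activation of all test compounds in the run plus 3 SD, cut at about 38% in these data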
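System: CHO RD-HGA16 cells carrying human TAAR1 plus Gα16; Incubation: 17-24 h seeding, 75 min 37 °C dye, 30 min RT; Measured by: Fluo-8 fluorescence, 5 s baseline then 140 s kinetic read; Control set: DMSO and PEA EC100; Replication: single well for each compound.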
OX1R antag-2 – antagonists of human orexin 1 receptor. inhibition, % at 5 µM. CHO/OX1R cells, Fluo-8 calcium fluorescence, orexin A. actives 0.43% (n = 330,000);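 active = inhibition above its plate's threshold, mean inhibition of all tested compounds on the plate plus 3 SD, cut at about 37% in these data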
CHO parental Ca – counter-screen for OX1R antagonists: effect in parental CHO cells; parental CHO-K1, ATP-induced calcium, Fluo-8 fluorescence; inhibition, % at 5.6 µM; actives 0.63% (n = 330,000); AID 463079;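 active = inhibition above that plate's mean sample inhibition plus 3 SD, cut at about 26% in these data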
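test system = CHO parental line | reagent = ATP stimulus | measured by = intracellular calcium via Fluo-8 no-wash fluorescent dye | control set = ATP and no-ATP DMSO wells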
TAAR1 ag conf – human TAAR1 agonism, confirmed | shares compounds with TAAR1 agonist | CHO RD-HGA16 TAAR1, Fluo-8 calcium fluorescence; scaled: DMSO 0%, maximal phenethylamine 100% | activation, % at 3 µM | actives 82% (n = 2,400) | AID 651783;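 active = activation above a cutoff set at the run's mean compound activation plus 3 SD, cut at about 39% in these data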
Ga16 ag counter – nonselective agonism, TAAR1 counter-screen; activation, % at 3 µM; shares compounds with TAAR1 agonist; AID 651787; CHO-Ga16 parental, Fluo-8 calcium fluorescence; normalized to maximal ATP response, DMSO zero; actives 50% (n = 2,400);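 active = activation above the run cutoff, the mean activation over all tested wells plus 3 SD, cut at about 12% in these data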
TAAR1 desens – human TAAR1 agonist that also desensitizes the receptor; shares compounds with TAAR1 agonist; CHO RD-HGA16 hTAAR1, Fluo-8 calcium, beta-PEA response inhibition; inhibition, % at 3 µM; actives 46% (n = 2,400); AID 651951;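 active = inhibition above the run cutoff, the mean inhibition of all test compounds plus 3 SD, cut at about 49% in these data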;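 note: beta-PEA stimulus applied at its EC80; loss of beta-PEA calcium signal after compound pretreatment read as receptor desensitization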
Ga16 nonsel ant – nonselective Ga16 antagonism, counter-screen | CHO-Ga16 ATP-induced calcium, Fluo-8 fluorescence | inhibition, % at 3 µM | shares compounds with TAAR1 agonist | AID 651952 | actives 39% (n = 2,400);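 active = inhibition above the plate's mean compound inhibition plus 3 SD, computed per plate, cut at about 22% in these data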
Numbers stand for hits; - = inactive; . = no result given. Only some compounds are listed: those with a hit (about 4.5% of all), similar ones and a draw of the others.

SMILES	OX1R antag-1	TAAR1 antag	GPR7 antag	TAAR1 agonist	OX1R antag-2	CHO parental Ca	TAAR1 ag conf	Ga16 ag counter	TAAR1 desens	Ga16 nonsel ant
O=C(NCCc1ccccc1)C(NS(=O)(=O)c1cccc2nsnc12)c1ccccc1 (stereo not drawn)	74	-	-	41	-	-	76	-	-	-
O=C(NC(c1ccccc1)c1ccsc1)C1CCN(Cc2ccccc2)CC1 (stereo not drawn)	.	-	.	-	.	.	.	.	.	.
O=C(NCCc1ccccc1)c1coc(=O)c(Br)c1	.	80	-	87	.	.	94	-	80	-
CC1(C)CC(=O)C(=CN2CCN(C(=O)c3ccco3)CC2)C(=O)C1	.	-	-	54	.	.	63	-	-	-
N#CC(=C1Nc2ccccc2N1)S(=O)(=O)c1ccccc1	-	-	-	-	-	-	.	.	.	.
Cc1cccc(NC(=O)C2C3C=CC4(O3)C2C(=O)N(CCCN2CCCC2)C4C(=O)NC2CCCC(C)C2C)c1 (stereo not drawn)	-	-	-	-	-	-	.	.	.	.
CCOC(=O)C1(Cc2cccc(F)c2)CCN(C2CCOCC2)CC1	-	-	-	-	-	-	.	.	.	.
CC(C)c1cc(C(=O)NCc2ccc(F)cc2)c(N)s1	.	-	.	-	.	.	.	.	.	.
COc1cccc(CN2CCNC(=O)C2CC(=O)N2CCOc3ccccc3C2)c1OC (stereo not drawn)	-	-	-	66	-	-	73	-	-	-
O=C(CSc1nnc(CNC(=O)c2c(F)cccc2F)o1)NCC1CCCO1 (stereo not drawn)	-	-	-	-	-	-	.	.	.	.
Cn1c(-c2ccc3c(c2)OCO3)cnc1NC(=O)CCC(=O)NCCc1ccccc1	-	-	-	47	-	-	40	-	-	-
COc1cc(C2c3cc4c(cc3OC(NCCc3ccccc3)C2C)OCO4)cc(OC)c1OC (stereo not drawn)	.	91	.	97	.	.	97	-	100	-
COC(=O)C1=C(C)N(Cc2ccccc2C(F)(F)F)C(=NCC2CC2)NC1c1cccc(F)c1 (stereo not drawn)	.	-	.	-	.	.	.	.	.	.
CC1CN(C(NC(=O)c2ccccc2)C(Cl)(Cl)Cl)CC(C)O1 (stereo not drawn)	.	-	-	46.1	.	.	69.7	-	-	-
CCN(CC)CCN(C(=O)Cn1nnc(-c2ccc(C)o2)n1)C(C(=O)NC(C)(C)C)c1cccs1 (stereo not drawn)	-	-	-	-	-	-	.	.	.	.
Cc1cc(C)c(O)c(NC(=S)NC(=O)Cc2ccccc2)c1	-	72	-	95	-	-	85	48	54	37
O=c1c2cc(F)ccc2sn1-c1ccccc1Cl	.	-	.	-	.	.	.	.	.	.
Cc1ccc2c(c1)c1c(n2CC(O)CNC(CO)(CO)CO)CCCC1 (stereo not drawn)	-	-	-	-	-	-	.	.	.	.
CCN(CC)c1ccc(/C=C(/C#N)c2nc3ccccc3[nH]2)c(OC(C)C)c1	39.3	99.4	-	92.0	116.4	65.7	-	30.3	65.2	64.0
CCOC(=O)c1nn(-c2ccc(C)c(Cl)c2)c(=O)c(C#N)c1C	-	-	-	-	-	-	.	.	.	.
Cc1ccc(-c2nc(CS(=O)(=O)CC(=O)N3CCc4ccccc4C3)c(C)o2)cc1	-	-	-	66	-	-	82	-	64	-
O=C1C(CCc2ccccc2)ON=C(c2cnccn2)N1Cc1ccc(F)cc1 (stereo not drawn)	.	-	.	-	.	.	.	.	.	.
CCOc1ccc(S(=O)(=O)Nc2cccc(C(=O)NCC(c3ccccc3)N(C)C)c2)cc1 (stereo not drawn)	-	-	.	58.2	-	-	-	23.3	-	26.4
O=C(NCCc1ccccc1)C(=O)NCC1OCCCN1S(=O)(=O)c1cccs1 (stereo not drawn)	-	-	-	68	-	-	97	16	74	-
O=C(NC1CC1)C1CCN(C2CCN(C(=O)c3ccc4cccc(F)c4n3)CC2)CC1	-	-	-	-	-	-	.	.	.	.
SMILES	OX1R antag-1	TAAR1 antag	GPR7 antag	TAAR1 agonist	OX1R antag-2	CHO parental Ca	TAAR1 ag conf	Ga16 ag counter	TAAR1 desens	Ga16 nonsel ant
COc1cc2sc3ccc(C#CC4(O)CCCCC4)cc3c(=O)c2cc1OC	-	-	.	-	-	-	.	.	.	.
N#C/C(=C\c1ccc(N2CCCCC2)o1)C(=O)Nc1cccc(Br)c1	-	101.5	-	188.6	91.9	82.7	93.1	143.2	86.6	90.5
O=c1[nH]nc(Br)c(=O)n1C(c1ccccc1)c1ccccc1	.	-	.	71	.	.	47	26	-	-
Cc1c(NP(=O)(c2ccc(Br)cc2)c2ccc(Br)cc2)c(=O)n(-c2ccccc2)n1C	-	-	-	-	-	-	.	.	.	.
CN1CCN(CCC(=O)Nc2ccc(C3CCCC3)cc2)CC1	-	-	-	-	-	-	.	.	.	.
COC(=O)C1=C(C)N(Cc2cccc(C(F)(F)F)c2)C(=NCC2CC2)NC1c1cccc(C(F)(F)F)c1 (stereo not drawn)	.	56	.	50	.	.	53	26	54	44
Cc1cc(C(=O)COC(=O)C2=NNC(=O)CC2)c(C)n1CCc1ccccc1	-	-	-	61	-	-	86	-	76	-
Cc1ccc(OCc2nnc(SCC(=O)Nc3sc(C)c(C)c3C#N)n2C)cc1	-	-	-	54	-	-	-	-	-	-
c1ccc([C@H]2CNCCN2CCc2cccc3ccccc23)cc1	-	-	.	54	-	-	76	20	53	24
CN(C)CCn1c(SCc2ccccc2C#N)nc2c(sc3ccccc32)c1=O	-	-	-	-	-	-	.	.	.	.
O=[N+]([O-])c1cc2c(c3cccnc13)COCO2	.	-	.	-	.	.	.	.	.	.
O=C(Nc1nccs1)c1nc[nH]c1C(=O)N1CCc2ccccc2C1	-	81.6	.	81.8	-	-	103.0	-	94.0	-
C=CCNc1ncnc2c1ncn2[C@H]1CN(Cc2ccccc2)C[C@@H](CO)O1	.	-	.	-	.	.	.	.	.	.

Screening data deposited in PubChem BioAssay by The Scripps Research Institute Molecular Screening Center.
